Vif imaging – HIV Vif inhibition | 340,000 tested, 0.35% active | AID 602346 | HEK293T cells, Vif self-association by quenched fluorescence, imaging, 24 h | inhibition, % at 7.49 µM; in the data active = inhibition above about 50%, passing the limit was not always enough
S100A4 MyoIIA – blocks human S100A4 binding to myosin IIA peptide. P26447. S100A4/TAMRA-MyoIIA peptide fluorescence polarization. inhibition, % at 10.7 µM. 360,000 tested, 0.14% active;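 active = mean inhibition of at least 70% across replicates, with every replicate also reaching that level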
Target sequence (P26447 whole entry, looked up): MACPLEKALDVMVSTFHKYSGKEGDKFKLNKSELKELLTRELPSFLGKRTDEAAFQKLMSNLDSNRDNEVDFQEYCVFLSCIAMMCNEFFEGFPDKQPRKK
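Material: human S100A4 monomer with TAMRA-labelled myosin IIA peptide; buffer or medium: HEPES pH 7.2 with CaCl2, KCl, NaCl, DTT, Triton; compound dosing: one concentration per compound; schedule: 5 min incubation before reading; benchmarks: neutral control DMSO, positive control TFP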
HIV Env fusion – inhibitors of HIV Env-mediated cell fusion | HeLa-JRFL Env/CEM21 cell fusion, luciferase | 360,000 tested, 1.1% active | inhibition, % at 12.3 µM | AID 651610;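 active = mean replicate inhibition score of at least 50 and every replicate individually at or above 50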;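 note: 0% = plate neutral controls and 100% = maraviroc near 300 nM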
miR122 inh – miR-122 inhibition in Huh7 cells; activation (reporter increase), % at 12.5 µM; Huh7 miR-122 Renilla luciferase sensor, 48 h; neutral wells = 0, positive control = 100; 340,000 tested, 0.3% active;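 active = mean replicate activation score at least 90 and every replicate individually at or above 90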;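 note: higher luciferase means less miR-122 activity so hits act as miR-122 inhibitors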
FN deposition inh – fibronectin deposition inhibition; AH1F fibroblasts, Alexa488-fibronectin deposition fluorescence, overnight; inhibition, % at 12.6 µM; 350,000 tested, 0.086% active; AID 743247;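 active = mean inhibition across replicates of 30% or more, regardless of how many single replicates reach that level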;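 note: positive control wells lacked labelled fibronectin entirely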
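Measured by – fluorescence 485/525 nm · System – AH1F fibroblast monolayer, labelled fibronectin deposition · Amount – 10000 cells per well · Buffer or medium – serum-reduced DMEM (2% serum) · Doses – single dose, pinned · Also added – fluorescent fibronectin at 24 nM final · Schedule – 1 h cell attachment, overnight exposure to compound and label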
rRNA inh HTS – inhibits bacterial ribosomal RNA function over humanized ribosomes; E. coli WT GFP vs humanized-ribosome RFP mutants, fluorescence, 24 h; active compounds read low; DMSO median 0, no signal -100; GFP signal change (wild-type ribosome), % (no concentration beside the values); 350,000 tested, 1.6% active; AID 720706;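 active = significant combined selectivity score with lowered wild-type GFP, culture density cut under 30%, mutant RFP and density less affected; inactive = any of these conditions unmet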
The depositor's hits bear a star; . = no result shown; [ ] = dose if it differs, or a comment. In the library only some 2.6% were active in any assay of this set; here they are far more common.

SMILES	Vif imaging	S100A4 MyoIIA	HIV Env fusion	miR122 inh	FN deposition inh	rRNA inh HTS
C[C@H]1CN([C@@H](C)CO)C(=O)c2cc(NC(=O)NC3CCCCC3)ccc2O[C@H]1CN(C)Cc1ccncc1	.	4	1[16.7 µM]	20[16.7 µM]	1	2
CC[C@@]12C(=O)N(c3cccc(F)c3)C(=O)N1[C@H](c1ccc(F)cc1)[C@@H]1C(=O)N(C3CCCCC3)C(=O)[C@@H]12	.	.	.	-4	.	.
O=C(/C=C/Nc1ccccc1Oc1ccccc1)c1ccco1	4	-5	-4	38	13	-32*
CCCCn1c(N)c(N(CCOC)C(=O)c2cc(CC)c(C)s2)c(=O)[nH]c1=O	-4	-5	.	.	-4	-2
S=C(Nc1ccccn1)NC1CCCCC1	0	-10	4	3	-7	-23*
Cc1ccc(NC(=O)NC2=NN(c3ccccc3)C(=O)/C2=C2/CCCN2C)cc1	0	-44	-2	-1	-4	10
Cn1cc(CC(=O)Nc2cccc(C#N)c2)c2ccccc21	-3	.	.	138*	.	.
CNC[C@H]1Oc2ccc(NC(=O)C3CC3)cc2CC(=O)N([C@@H](C)CO)C[C@H]1C	.	-7	3[16.7 µM]	-3[16.7 µM]	.	5
CNC[C@H]1Oc2cc(-c3cncnc3)ccc2S(=O)(=O)N([C@@H](C)CO)C[C@H]1C	.	-17	-16[16.7 µM]	12[16.7 µM]	-1	-2
CC[C@@H](NC(=O)[C@@H](Cc1ccccc1)NC(=O)CC[C@H]1O[C@@H](n2ccc(=O)[nH]c2=O)[C@H](O)[C@@H]1O)c1ccccc1	.	-5	-5	2	-4	-8.9*
CC(C)n1nc(C(=O)Nc2cccc(S(=O)(=O)NCc3ccco3)c2)c2ccccc2c1=O	-2	-4	-5	99*	13	-21
Oc1c(C(Nc2ccccn2)c2ccccn2)ccc2cccnc12 (stereo unspecified)	28	2	-252	15	7	-52
COc1ccc(S(=O)(=O)N2CC[C@@H]3[C@@H](CO)N(C)c4ccc(-c5ccc(F)cc5)cc4[C@@H]32)cc1	.	-5	.	196*[16.7 µM]	-45	1
COc1ccc(OC)c(S(=O)(=O)N2CCNCC2)c1	-2	1	-7	172*	-17	16
O=C(Cc1ccc(Cl)cc1)N1CCc2ccccc2C1	-1	4	-10	-4	9	-28*
Cc1ccccc1N(C(=O)CCCC(=O)Nc1ccccn1)C(C(=O)NC1CCCC1)c1ccc(O)cc1 (stereo unspecified)	2	5	4	132*	3	1
C[C@H]1CN([C@@H](C)CO)C(=O)Cc2cc(NC(=O)Cn3cnnn3)ccc2O[C@@H]1CN(C)Cc1ccccc1	.	-11	6[16.7 µM]	-3[16.7 µM]	.	4
CCOC(=O)/C=C1/SCC(=O)N1CC(=O)NC12CC3CC(CC(C3)C1)C2	5	-16	57*	-2	1	-3
CCCNC(=O)Nc1ccc2c(c1)OC[C@@H](C)N(C(=O)C1CC1)C[C@H](C)[C@@H](OC)CN(C)C2=O	.	98*	.	0[16.7 µM]	-3	-2
Cn1c(SCc2cccc(F)c2)nnc1-c1ccccn1	-7	.	-52	2	16	.
COc1ccc(NS(=O)(=O)c2cc(NC(=O)CCSc3ccccc3)ccc2OC)cc1	-1	.	9	49	-1	.
FC(F)(F)c1cnc(N2CCCN(C(=S)Nc3ccccc3)CC2)c(Cl)c1	-6	-7	87*	-37	-13	-41*
CC(C)(C)c1ccc(C(=O)CCCSC2=C(C#N)C(c3ccco3)C3=C(CCCC3=O)N2)cc1 (stereo unspecified)	-9	.	79*	29	-4	.
COc1ccc2c3c(n(C)c2c1)[C@H](CO)N(Cc1ccccc1)CC31CN(C)C1	.	-3	.	.	.	5
C[C@@H]1CN([C@H](C)CO)C(=O)c2cccc(NS(=O)(=O)c3cccs3)c2O[C@@H]1CN(C)Cc1ccc(Cl)c(Cl)c1	.	2	90*[16.7 µM]	5[16.7 µM]	.	-2
SMILES	Vif imaging	S100A4 MyoIIA	HIV Env fusion	miR122 inh	FN deposition inh	rRNA inh HTS
COc1ccc(NC(=O)N(C)C[C@H]2Oc3ccc(NS(=O)(=O)c4ccccc4)cc3CC(=O)N([C@H](C)CO)C[C@H]2C)cc1	.	1	5[16.7 µM]	7[16.7 µM]	.	1
COc1ccc(-c2cc(C(=O)N3CCN(c4ncccn4)CC3)c3ccccc3n2)c(OC)c1	-2	.	23	.	7	.
CO[C@H]1CN(C)C(=O)c2ccc(NC(=O)C3CC3)cc2OC[C@@H](C)N(Cc2cccnc2)C[C@@H]1C	.	-2	.	.	-3	0
Clc1ccccc1CN(Cc1ccccc1)C(c1cccs1)c1nnnn1C1CCCC1 (stereo unspecified)	.	.	83*	41	-1	.
COC(=O)c1ccc(/C=N/OCC(=O)NC2CCCC(C)C2C)cc1 (stereo unspecified)	0	.	39	30	0	.
CN(Cc1ccccc1)C(=O)c1ccccc1C(=O)OCC(=O)N(Cc1ccccc1)C(C)(C)C	-2	-5	-54	3	-2	-24
COc1ccc(Cl)cc1CC1(C)C(=O)Nc2ccc(S(=O)(=O)NC3CCCCC3)cc21 (stereo unspecified)	-13	4	93*	81	5	-48
Clc1ccc(C2CC(c3cccs3)n3ncnc3N2)cc1 (stereo unspecified)	-2	-1	39	2	2	-41*
Cc1cc(OCC(C)C)ccc1/C(O)=C1/C(=O)C(=O)N(Cc2cccnc2)C1c1ccncc1 (stereo unspecified)	54*	.	.	.	.	.
O=C(C1CCC1)N1CCN(c2ccnc3cc(Cl)ccc23)CC1	-1	0	20	.	3	-13
COc1ccc2c3c(n(C)c2c1)[C@@H](CO)N(Cc1ccccc1F)CC31CCN(C(=O)C2CCCC2)CC1	.	5	.	.	.	4
COc1ccc(C2=Nn3c(nnc3-c3ccccc3C(F)(F)F)SC2)cc1OC1CCOC1 (stereo unspecified)	2	3	-21	.	10	2
N#C/C(=C(/O)CCl)c1nc2ccccc2[nH]1	6	-2	5	.	.	-16*
COc1ccc(F)cc1-c1cc(NC(C)=O)c2ncc(-c3cc(OC)c(OC)c(OC)c3)n2c1	68*	-2	42	-3	4	-1
CC(=O)Nc1ccc2c(c1)C(=O)N(C)C[C@H](C)[C@H](CN(C)C(C)=O)O2	.	.	.	.	1	2
Cc1cc(=O)[nH]c(N/N=C/C=C/c2ccccc2)n1	-7	-3	3	.	-2	11
C[C@@H]1CCCCO[C@@H](CN(C)C(=O)Nc2ccc(F)cc2)[C@H](C)CN([C@@H](C)CO)C(=O)c2cc(NS(=O)(=O)c3cccs3)ccc2O1	.	-6	-25[16.7 µM]	-4[16.7 µM]	.	-12
Oc1ccc(/C=N/Nc2ccc3ccccc3c2)c(O)c1	-2	-3	-9	2	-7	-32*
CC(=O)Nc1sc2c(c1C(c1ccc(Cl)cc1)N1CCOCC1)CCCC2 (stereo unspecified)	.	.	.	-6	.	.
c1ccc2c(-c3csc(-c4ccncc4)n3)c[nH]c2c1	0	-11	-145	-6	33*	-27*
O=C(Nc1ccc(Cl)cc1)Nc1nnc(-c2ccncc2)s1	-7	.	28	3	6	.

Screening data as filed in PubChem.
